Measurements as given in ChEMBL document CHEMBL1811844, “Design, synthesis, and biological evaluation of triazolo-pyrimidine derivatives as novel inhibitors of hepatitis B virus surface antigen (HBsAg) secretion” (J Med Chem, 2011).

Columns and labels:
[1] = test system: Mus musculus; test: Toxicity in HBV infected transgenic 1.3.32 mouse assessed as change in serum amylase level at 7.9 to 25 mg/kg, po qd for 14 days; format: organism-based; parameters: dose 7.9-25 mg/kg, route oral; details: in vivo, 336 h
Outline: (§1)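 HBV-transgenic mice (strain 1.3.32), 10 per group, randomised; oral gavage once daily for 14 days at 25 or 7.9 mg/kg in NMP:Solutol HS15/saline vehicle; vehicle-only group. Weighed before the first dose and after 3 days; observed one hour after each dose. Tail-vein blood taken before dosing, at day 7 and at day 14 necropsy, each 3 h post-dose, for serum chemistry.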

[2] = test system: Mus musculus; test: Toxicity in HBV infected transgenic 1.3.32 mouse assessed as change in serum alkaline phosphatase level at 7.9 to 25 mg/kg, po qd for 14 days; format: organism-based; parameters: dose 7.9-25 mg/kg, route oral; details: in vivo, 336 h; outline: as §1
[3] = test system: Mus musculus; test: Toxicity in HBV infected transgenic 1.3.32 mouse assessed as change in serum albumin level at 7.9 to 25 mg/kg, po qd for 14 days; format: organism-based; parameters: dose 7.9-25 mg/kg, route oral; details: in vivo, 336 h; outline: as §1
[4] = test system: Mus musculus; test: Toxicity in HBV infected transgenic 1.3.32 mouse assessed as change in blood urea nitrogen level at 7.9 to 25 mg/kg, po qd for 14 days; format: organism-based; parameters: dose 7.9-25 mg/kg, route oral; details: in vivo, 336 h; outline: as §1
[5] = test system: Mus musculus; test: Toxicity in HBV infected transgenic 1.3.32 mouse assessed as elevation in serum bilirubin level at 7.9 to 25 mg/kg, po qd for 14 days; format: organism-based; parameters: dose 7.9-25 mg/kg, route oral; details: in vivo, 336 h; outline: as §1
[6] = test system: Mus musculus; test: Toxicity in HBV infected transgenic 1.3.32 mouse assessed as behavioral changes at 7.9 to 25 mg/kg, po qd for 14 days; format: organism-based; parameters: dose 7.9-25 mg/kg, route oral; details: in vivo, 336 h; outline: as §1
[7] = test system: Mus musculus; test: Toxicity in HBV infected transgenic 1.3.32 mouse assessed as morphological changes at 7.9 to 25 mg/kg, po qd for 14 days; format: organism-based; parameters: dose 7.9-25 mg/kg, route oral; details: in vivo, 336 h; outline: as §1
[8] = test system: Mus musculus; test: Acute toxicity in CL57BL/6 mouse assessed as effect on serum phosphorus level at 25 mg/kg, iv administered as single dose after 24 hrs; format: organism-based; parameters: dose 25 mg/kg, route intravenous; details: in vivo
Outline: (§2)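 Female C57BL/6 mice, four per group, randomized, each given one tail-vein injection of a 2 mg/mL solution in 1:1 NMP:Solutol HS15 diluted with saline; a vehicle-only group served as control. Mice were watched for the first hour and sacrificed at 24 h with necropsy. Serum was collected and run on an automated chemistry and electrolyte analyser.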

[9] = test system: Mus musculus; test: Acute toxicity in CL57BL/6 mouse assessed as effect on serum Na+ level at 25 mg/kg, iv administered as single dose after 24 hrs; format: organism-based; parameters: dose 25 mg/kg, route intravenous; details: in vivo; outline: as §2
[10] = test system: Mus musculus; test: Acute toxicity in CL57BL/6 mouse assessed as effect on serum Ca2+ level at 25 mg/kg, iv administered as single dose after 24 hrs; format: organism-based; parameters: dose 25 mg/kg, route intravenous; details: in vivo; outline: as §2
[11] = test system: Mus musculus; test: Acute toxicity in CL57BL/6 mouse assessed as effect on serum total protein level at 25 mg/kg, iv administered as single dose after 24 hrs; format: organism-based; parameters: dose 25 mg/kg, route intravenous; details: in vivo
Outline: (§3)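 Female C57BL/6 mice, four per group, randomised; single tail-vein bolus in NMP:Solutol HS15 (1:1) diluted with saline to 2 mg/mL, injected within 10 min of preparation; vehicle-only group. Close observation for the first hour; sacrifice and necropsy at 24 h. Whole-blood complete blood counts and serum chemistry, including total bilirubin and total protein, were measured.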

[12] = test system: Mus musculus; test: Acute toxicity in CL57BL/6 mouse assessed as effect on serum globulin level at 25 mg/kg, iv administered as single dose after 24 hrs; format: organism-based; parameters: dose 25 mg/kg, route intravenous; details: in vivo; outline: as §2
[13] = test system: Mus musculus; test: Acute toxicity in CL57BL/6 mouse assessed as effect on serum total bilirubin level at 25 mg/kg, iv administered as single dose after 24 hrs; format: organism-based; parameters: dose 25 mg/kg, route intravenous; details: in vivo; outline: as §2
[14] = test system: Mus musculus; test: Acute toxicity in CL57BL/6 mouse assessed as effect on serum creatinine level at 25 mg/kg, iv administered as single dose after 24 hrs; format: organism-based; parameters: dose 25 mg/kg, route intravenous; details: in vivo; outline: as §2
[15] = test system: Mus musculus; test: Acute toxicity in CL57BL/6 mouse assessed as effect on hemoglobin concentration at 25 mg/kg, iv administered as single dose after 24 hrs; format: organism-based; parameters: dose 25 mg/kg, route intravenous; details: in vivo
Outline: (§4)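 Female C57BL/6 mice, four per group, randomized, each given one tail-vein injection of a 2 mg/mL solution in 1:1 NMP:Solutol HS15 diluted with saline; a vehicle-only group served as control. Mice were watched closely for the first hour and sacrificed at 24 h with necropsy. Whole blood was taken for complete blood counts on an automated haematology analyser.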

[16] = test system: Mus musculus; test: Acute toxicity in CL57BL/6 mouse assessed as effect on red cell distribution width at 25 mg/kg, iv administered as single dose after 24 hrs; format: organism-based; parameters: dose 25 mg/kg, route intravenous; details: in vivo; outline: as §4
[17] = test system: Mus musculus; test: Acute toxicity in CL57BL/6 mouse assessed as effect on mean corpuscular volume at 25 mg/kg, iv administered as single dose after 24 hrs; format: organism-based; parameters: dose 25 mg/kg, route intravenous; details: in vivo; outline: as §4
[18] = test system: Mus musculus; test: Acute toxicity in CL57BL/6 mouse assessed as effect on hemoglobin at 25 mg/kg, iv administered as single dose after 24 hrs; format: organism-based; parameters: dose 25 mg/kg, route intravenous; details: in vivo; outline: as §4
[19] = test system: Mus musculus; test: Acute toxicity in CL57BL/6 mouse assessed as effect on eosinophils percent at 25 mg/kg, iv administered as single dose after 24 hrs; format: organism-based; parameters: dose 25 mg/kg, route intravenous; details: in vivo; outline: as §4
[20] = test system: Mus musculus; test: Acute toxicity in CL57BL/6 mouse assessed as reduction in neutrophils count at 25 mg/kg, iv administered as single dose after 24 hrs; format: organism-based; parameters: dose 25 mg/kg, route intravenous; details: in vivo; outline: as §3
[21] = test system: Mus musculus; test: Acute toxicity in CL57BL/6 mouse assessed as increase in lymphocytes count at 25 mg/kg, iv administered as single dose after 24 hrs; format: organism-based; parameters: dose 25 mg/kg, route intravenous; details: in vivo; outline: as §3
[22] = test system: Mus musculus; test: Acute toxicity in CL57BL/6 mouse assessed as effect on white blood cells count at 25 mg/kg, iv administered as single dose after 24 hrs; format: organism-based; parameters: dose 25 mg/kg, route intravenous; details: in vivo; outline: as §3
[23] = test system: Mus musculus; test: Acute toxicity in CL57BL/6 mouse assessed as effect on red blood cells count at 25 mg/kg, iv administered as single dose after 24 hrs; format: organism-based; parameters: dose 25 mg/kg, route intravenous; details: in vivo; outline: as §4
[24] = test system: Mus musculus; test: Acute toxicity in CL57BL/6 mouse assessed as mortality at 25 mg/kg, iv administered as single dose after 24 hrs; format: organism-based; parameters: dose 25 mg/kg, route intravenous; details: in vivo; outline: as §3
[25] = test system: Mus musculus; test: Acute toxicity in CL57BL/6 mouse assessed as morbidity at 25 mg/kg, iv administered as single dose after 24 hrs; format: organism-based; parameters: dose 25 mg/kg, route intravenous; details: in vivo; outline: as §3
[26] = test system: Mus musculus; test: Toxicity in HBV infected transgenic 1.3.32 mouse assessed as change in serum K+ level at 7.9 to 25 mg/kg, po qd for 14 days; format: organism-based; parameters: dose 7.9-25 mg/kg, route oral; details: in vivo, 336 h; outline: as §1
[27] = test system: Mus musculus; test: Toxicity in HBV infected transgenic 1.3.32 mouse assessed as change in serum phosphorus level at 7.9 to 25 mg/kg, po qd for 14 days; format: organism-based; parameters: dose 7.9-25 mg/kg, route oral; details: in vivo, 336 h; outline: as §1
[28] = test system: Rattus norvegicus; test: Half life in fasted Sprague-Dawley rat plasma at 5 mg/kg, iv by LC/MS/MS analysis; format: ADME, organism-based; parameters: dose 5 mg/kg, route intravenous; details: in vivo
Outline: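 Male Sprague-Dawley rats, 3 per treatment, carried jugular cannulae and were fasted 12 h with water. Compound was formulated at 2 mg/mL in 1:1 NMP:Solutol HS15 diluted with saline. Dosing was 5 mg/kg iv or 25 mg/kg oral gavage. Blood was drawn predose and at 5, 15, 30 min, 1, 3 and 6 h. Plasma was quantified by LC-MS/MS against an 8-point standard curve.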

[29] = test system: Rattus norvegicus; test: Cmax in fasted Sprague-Dawley rat plasma at 25 mg/kg, po after 6 hrs by LC/MS/MS analysis; format: ADME, organism-based; parameters: dose 25 mg/kg, route oral; details: in vivo
Outline: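 Male rats, 3 per treatment, fitted with jugular vein cannulae two days before dosing and fasted 12 h (water allowed). Compound given by gavage at 25 mg/kg, formulated at 2 mg/mL in 1:1 NMP:Solutol HS15 diluted with saline. Blood taken predose and at 5, 15, 30 min, 1, 3 and 6 h. Plasma quantified by LC/MS against an 8-point standard curve; Cmax calculated by standard methods.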

Fc1cccc(Cl)c1C1CC(c2ccc(Cl)cc2)Nc2ncnn21 (racemic)
Activity [1]: Non-toxic | Activity [2]: Non-toxic | Activity [3]: Non-toxic | Activity [4]: Non-toxic | Activity [5]: Toxic | Activity [6]: Non-toxic | Activity [7]: Non-toxic | Activity [8]: Non-toxic | Activity [9]: Non-toxic | Activity [10]: Non-toxic | Activity [11]: Non-toxic | Activity [12]: Non-toxic | Activity [13]: Non-toxic | Activity [14]: Non-toxic | Activity [15]: Non-toxic | Activity [16]: Non-toxic | Activity [17]: Non-toxic | Activity [18]: Non-toxic | Activity [19]: Non-toxic | Activity [20]: Toxic | Activity [21]: Toxic | Activity [22]: Non-toxic | Activity [23]: Non-toxic | Activity [24]: Non-toxic | Activity [25]: Non-toxic | Activity [26]: Non-toxic | Activity [27]: Non-toxic | t1/2 [28]: 2.17 h | Cmax [29]: 2437 ng/mL
